Screening results as filed in PubChem.
Myeloid diff MLP = myeloid differentiation induction | AID 624256 | 360,000 compounds, 1% hits | calls only at 10 µM | ER-HoxA9 myeloid progenitors, lysozyme-GFP differentiation, flow cytometry;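 active = normalized GFP-positive differentiation at or above the plate's own cutoff, the solvent-only control mean plus 3 SD; inconclusive = no clear call, values can overlap the other calls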;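 note: cells exposed to compound for four days before flow analysis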
ABCB6 inh 2 = blocks the human ABCB6 transporter; Q9NP58; K562-ABCB6 porphyrin accumulation, flow cytometry, 1 h; stronger effect = lower value; fluorescence ratio to DMSO, % at 10 µM; 360,000 compounds, 0.19% hits; AID 602162;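 active = fluorescence ratio to DMSO below 75%, the collection mean minus 3 SD; inconclusive = too few cells collected in the well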;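 note: signal is porphyrin accumulated inside mitochondria; lower ratio means ABCB6 inhibition with less porphyrin fluorescence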
XiGFP reactiv = X-chromosome reactivation activator; XiGFP mouse fibroblasts, % GFP-positive cells imaging, 3 d; cells co-treated with 5-aza-dC sensitizer; scaled so ellipticine positive control = 100%; activation, % at 7.58 µM; AID 743238; 360,000 compounds, 0.055% hits;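 active = mean normalized replicate activation at least 10% and every replicate at or above 10%; inconclusive = only one of the two criteria met; inactive = mean below 10% and not all replicates reach 10%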
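System: XiGFP fibroblasts, SV40-immortalized. Medium: DMEM plus 5-aza-dC sensitizer. Doses: single point. Timing: 3 d treatment, 15 min room-temperature fixation. Control set: ellipticine 6 µM.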
ABCB6 blocker 1 = human ABCB6 transporter inhibition; 700 tested, under 10 active; K562-ABCB6 porphyrin accumulation, flow cytometry, 1 h; stronger effect = lower value; ratio response (% of DMSO), % at 10 µM; shares compounds with ABCB6 inh 2;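 active = repeat-averaged ratio response below 75% of DMSO, the collection mean minus 3 SD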;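 note: median porphyrin fluorescence at 575 nm with 488 nm excitation from mitochondria; lower ratio means less porphyrin signal so ABCB6 inhibition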
Numbers stand for hits. This excerpt belongs to a sample that is enriched for hits.

What do the screens show for `Cc1ccc(NC(=O)c2nc(S(=O)(=O)Cc3ccccc3)ncc2Cl)cc1`?
Myeloid diff MLP: inconclusive; ABCB6 inh 2: 35; XiGFP reactiv: inactive; ABCB6 blocker 1: inactive

Results for O=C1Nc2ccccc2Nc2ccc([N+](=O)[O-])cc21 ?
Myeloid diff MLP: inactive; ABCB6 inh 2: inactive; XiGFP reactiv: inactive

What do the screens show for `COc1ccccc1N1C(=O)CC(N(O)c2ccccc2)C1=O` (stereo not given)?
Myeloid diff MLP: inactive; ABCB6 inh 2: inactive; XiGFP reactiv: inactive

How did CSc1ccc(Cl)c(C(=O)OCC(=O)NCC(C)C)c1 do in these assays?
Myeloid diff MLP: inactive; ABCB6 inh 2: inactive

How did O=C(C[C@@H]1C[C@H]2c3cc(NC(=O)c4ccc5c(c4)OCO5)ccc3O[C@H]2[C@@H](CO)O1)NC1CCCCC1 do in these assays?
XiGFP reactiv: inactive

What do the screens show for `O=C(C[C@H]1CC[C@H](NC(=O)Nc2ccc(F)cc2)[C@H](CO)O1)NCc1ccccn1`?
XiGFP reactiv: inactive

Results for COc1cc(OC)c(C#N)c(S(=O)(=O)Cc2ccccc2)c1 ?
Myeloid diff MLP: inactive; ABCB6 inh 2: 68; ABCB6 blocker 1: inactive

Results for O=S(=O)(N/N=C\C=C\c1ccccc1)c1ccc(Br)cc1 ?
Myeloid diff MLP: inactive; ABCB6 inh 2: inactive

Results for Cc1noc(C)c1S(=O)(=O)Nc1ccc2c(c1)C(=O)N([C@@H](C)CO)C[C@@H](C)[C@H](CN(C)Cc1ccncc1)OCCCC[C@@H](C)O2 ?
XiGFP reactiv: inactive

What do the screens show for `C[C@H]1CN([C@@H](C)CO)C(=O)c2cc(C#CC3CCCC3)cnc2O[C@@H]1CN(C)Cc1ccncc1`?
XiGFP reactiv: inactive

Results for CCN(C[C@H]1N[C@@H](CO)[C@H]1c1ccccc1)C(=O)c1ccccc1 ?
XiGFP reactiv: inactive

What do the screens show for `Cn1c(=O)c2c(ncn2CC(=O)NC(C)(C)C)n(C)c1=O`?
Myeloid diff MLP: inactive; ABCB6 inh 2: 74; ABCB6 blocker 1: inactive

Results for Cc1ccc(S(=O)(=O)N(C)C[C@H]2Oc3c(NS(=O)(=O)c4ccccc4)cccc3C(=O)N([C@@H](C)CO)C[C@@H]2C)cc1 ?
XiGFP reactiv: inactive

Results for CC1(C(=O)NS(=O)(=O)c2ccc(Cl)cc2)CCN1C(=O)C1(c2ccc(Cl)cc2)CCC1 (stereo not given) ?
Myeloid diff MLP: inactive; ABCB6 inh 2: inactive; XiGFP reactiv: inactive; ABCB6 blocker 1: inactive

How did O=C(O)c1ccc(O)c(O)c1 do in these assays?
Myeloid diff MLP: inactive; ABCB6 inh 2: inactive

What do the screens show for `Nc1ccc(Nc2ccccc2)c(Cl)c1`?
Myeloid diff MLP: inconclusive; ABCB6 inh 2: inactive

How did CC(C(=O)OCC(=O)c1ccccc1)N1C(=O)c2ccccc2C1=O (stereo not given) do in these assays?
Myeloid diff MLP: inactive; ABCB6 inh 2: inactive; XiGFP reactiv: inactive

How did C/C=C(/C)C(=O)O[C@@H]1Cc2c(ccc3ccc(=O)oc23)OC1(C)C do in these assays?
Myeloid diff MLP: inactive; ABCB6 inh 2: inactive; XiGFP reactiv: inactive

Results for COC(=O)[C@@H]1[C@@H](CO)[C@@H]2Cn3c(ccc(-c4ccccc4)c3=O)[C@@H]2N1S(C)(=O)=O ?
XiGFP reactiv: inactive

How did C[C@H]1CN([C@@H](C)CO)C(=O)c2cc(C3=CCCC3)cnc2O[C@H]1CN(C)C(=O)CN(C)C do in these assays?
XiGFP reactiv: inactive

What do the screens show for `COC(=O)C1CCN(C(=O)Cc2ccccc2OC)CC1`?
Myeloid diff MLP: inactive; ABCB6 inh 2: 72.0; XiGFP reactiv: inactive; ABCB6 blocker 1: inactive

Results for CCCn1c(SCC(=O)Nc2ccc(C(=O)Nc3ccccc3OC)cc2)n[nH]c1=O ?
Myeloid diff MLP: inactive; ABCB6 inh 2: 68.0; XiGFP reactiv: inactive; ABCB6 blocker 1: inactive

How did C[C@@H]1CN([C@@H](C)CO)C(=O)c2cccc(NC(=O)c3ccc(-c4nccs4)cc3)c2O[C@H]1CN(C)Cc1ccccc1 do in these assays?
XiGFP reactiv: inactive

Results for Cc1ccc(OCC(=O)Nc2ccc3c(c2)nc2n3CCOC2)cc1 ?
Myeloid diff MLP: inactive; ABCB6 inh 2: inactive

Results for CC1CCN(S(=O)(=O)c2ccc(NC(=O)CN3CCN(c4ccccc4)CC3)cc2)CC1 ?
Myeloid diff MLP: inactive; ABCB6 inh 2: 73.0; ABCB6 blocker 1: inactive

Results for O=C(CCNS(=O)(=O)c1ccc(Br)cc1)NCc1ccc2c(c1)OCO2 ?
Myeloid diff MLP: inactive; ABCB6 inh 2: 62.0; ABCB6 blocker 1: inactive

What do the screens show for `Nc1nc(SCc2c(F)cccc2Cl)[nH]c(=O)c1-c1ccccc1`?
Myeloid diff MLP: inactive; ABCB6 inh 2: 50.0; ABCB6 blocker 1: inactive
